# In BindingDB's records for doi:10.1016/j.bmcl.2009.10.078 (Niddk, 2009):
# Biological target: T1, Protein Tat (Human immunodeficiency virus type 1 group M subtype B (isolate HXB2), UniProt P04608)
# T1 sequence (P04608 whole entry): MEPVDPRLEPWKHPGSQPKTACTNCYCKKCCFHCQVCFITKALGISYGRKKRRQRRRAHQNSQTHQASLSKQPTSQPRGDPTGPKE
# Experiment: Inhibition of HIV1 TAT transfected to human HeLa cells assessed as decrease in luminescence after 48 hrs by duel luciferase reporter gene assay
# Method in brief: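 HeLa cells stably carrying HIV-1 Tat and firefly luciferase on one bicistronic mRNA plus an HIV-1 LTR-renilla luciferase reporter. IC50 taken from dose-dependent fall in renilla luminescence (Tat-TAR function); firefly signal monitors Tat expression/cytotoxicity.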
row,SMILES,IC50
1,C[C@@H](CN[C@H](CN[C@H](CN[C@H](CNCCC(N)=O)Cc1ccc(O)cc1)Cc1ccc(O)cc1)Cc1ccc(O)cc1)NC[C@H](Cc1ccc(O)cc1)NC[C@H](Cc1ccc(O)cc1)NC[C@H](Cc1ccc(O)cc1)NC[C@@H](N)Cc1ccc(O)cc1,0.9 µM
2,NCCCC[C@@H](CN[C@H](CNCCC(N)=O)Cc1ccc(O)cc1)NC[C@H](Cc1ccc(O)cc1)NC[C@H](CCCCN)NC[C@H](Cc1c[nH]c2ccccc12)NC[C@@H](N)Cc1ccc(O)cc1,10 µM
3,NCCCC[C@@H](CN[C@H](CN[C@H](CN[C@H](CNCCC(N)=O)Cc1ccc(O)cc1)Cc1ccc(O)cc1)Cc1ccc(O)cc1)NC[C@H](Cc1ccc(O)cc1)NC[C@@H](N)Cc1ccc(O)cc1,12 µM
4,C[C@@H](CN[C@H](CN[C@H](CN[C@H](CNCCC(N)=O)Cc1ccc(O)cc1)Cc1ccc(O)cc1)Cc1ccc(O)cc1)NC[C@H](Cc1ccc(O)cc1)NC[C@@H](N)Cc1ccc(O)cc1,6 µM

# Continued, values first:
row,IC50,SMILES
1,35 µM,NCCCC[C@@H](CN[C@H](CNCCC(N)=O)Cc1ccc(O)cc1)NC[C@H](Cc1ccc(O)cc1)NC[C@H](CCCCN)NC[C@H](Cc1ccc(O)cc1)NC[C@@H](N)Cc1ccc(O)cc1
2,19 µM,NC(=O)CCNC[C@H](Cc1ccc(O)cc1)NC[C@H](Cc1ccc(O)cc1)NC[C@@H](N)Cc1ccc(O)cc1
3,30 µM,NC(=O)CCNC[C@H](Cc1ccc(O)cc1)NC[C@H](Cc1ccc(O)cc1)NC[C@H](Cc1ccc(O)cc1)NC[C@H](Cc1ccc(O)cc1)NC[C@@H](N)Cc1ccc(O)cc1
